{"source": "ChEMBL document CHEMBL3272255", "about": "“Substituted alpah-methylbenzyl and tricyclic arylalkyl lactamimides as inhibitors of blood platelet aggregation” (J Med Chem, 1976)", "key": {"[1]": {"system": "Cavia porcellus", "test": "Toxicity in guinea pig assessed as mortality at 300 mg/kg, po measured after third dose", "assay_type": "organism-based", "parameters": "dose 300 mg/kg, route oral", "conditions": "in vivo"}, "[2]": {"system": "Cavia porcellus", "test": "Antiplatelet activity in guinea pig assessed as inhibition of 0.25 ug/ml ADP-induced platelet aggregation measured as change in light transmittance at 30 mg/kg, po for 4 days measured at 2 hrs post last dose by aggregometric analysis relative to control", "assay_type": "functional", "summary_of_the_method": "(§1)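 Dosing was oral by stomach tube for 4 days, alongside an untreated control group. Blood was drawn by heart puncture 2 h after the final dose, then citrated PRP was isolated and adjusted for aggregometry. ADP was added in vitro at the stated concentration. The read-out was the maximum increase in light transmittance (ΔT); group means were compared, treated vs control.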"}, "[3]": {"system": "Cavia porcellus", "test": "Antiplatelet activity in guinea pig assessed as 0.45 ug/ml ADP-induced platelet aggregation measured as change in light transmittance at 100 mg/kg, po for 4 days measured at 2 hrs post last dose by aggregometric analysis"}, "[4]": {"system": "Cavia porcellus", "test": "Antiplatelet activity in guinea pig assessed as inhibition of 0.8 ug/ml ADP-induced platelet aggregation measured as change in light transmittance at 10 mg/kg, po for 4 days measured at 2 hrs post last dose by aggregometric analysis relative to control", "assay_type": "functional", "summary_of_the_method": "as §1"}, "[5]": {"test": "Antiplatelet activity in human platelet rich plasma assessed as inhibition of ADP-induced platelet aggregation at 10 ug/ml after 20 mins by aggregometric analysis relative to control", "assay_type": "functional", "summary_of_the_method": "(§2)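 Human blood came from fasting donors who had taken no drugs for 5 days. It was citrated 1:9 with 3.8% sodium citrate. PRP was prepared at 100g for 10 min and PPP at 1500g for 15 min, and PRP was diluted with autologous PPP to 400000 platelets/mm³. Compound or saline control was incubated 20 min at 37°, then ADP was added at 2 μg/ml final. Percent inhibition was calculated from maximal ΔT, test vs control.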"}, "[6]": {"system": "Cavia porcellus", "test": "Antiplatelet activity in guinea pig assessed as inhibition of 0.45 ug/ml ADP-induced platelet aggregation measured as area between aggregation curve and baseline transmittance at 100 mg/kg, po for 4 days measured at 2 hrs post last dose by aggregometric analysis relative to control", "assay_type": "functional", "summary_of_the_method": "(§3)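 Guinea pigs were dosed by stomach tube at the stated dose daily for 4 days, with an untreated control group kept in parallel. Blood was taken by heart puncture 2 h after the last dose, and citrated PRP was isolated and adjusted. ADP was added in vitro. Total response was the area between the aggregation curve and baseline transmittance over 5 min, measured by planimeter. Percent inhibition came from group-average total response, treated vs control.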"}, "[7]": {"system": "Cavia porcellus", "test": "Antiplatelet activity in guinea pig assessed as inhibition of 0.25 ug/ml ADP-induced platelet aggregation measured as area between aggregation curve and baseline transmittance at 30 mg/kg, po for 4 days measured at 2 hrs post last dose by aggregometric analysis relative to control", "assay_type": "functional", "summary_of_the_method": "as §3"}, "[8]": {"system": "Cavia porcellus", "test": "Antiplatelet activity in guinea pig assessed as inhibition of 0.8 ug/ml ADP-induced platelet aggregation measured as area between aggregation curve and baseline transmittance at 10 mg/kg, po for 4 days measured at 2 hrs post last dose by aggregometric analysis relative to control", "assay_type": "functional", "summary_of_the_method": "as §3"}, "[9]": {"system": "Cavia porcellus", "test": "Antiplatelet activity in guinea pig assessed as inhibition of 0.45 ug/ml ADP-induced platelet aggregation measured as area between aggregation curve and baseline transmittance at 100 mg/kg, po for 1 day by aggregometric analysis relative to control", "assay_type": "functional", "conditions": "24 h"}, "[10]": {"system": "Cavia porcellus", "test": "Antiplatelet activity in guinea pig assessed as inhibition of 0.35 ug/ml ADP-induced platelet aggregation measured as change in light transmittance at 30 mg/kg, po for 4 days measured at 2 hrs post last dose by aggregometric analysis relative to control", "assay_type": "functional", "summary_of_the_method": "as §1"}, "[11]": {"system": "Cavia porcellus", "test": "Antiplatelet activity in guinea pig assessed as inhibition of 0.35 ug/ml ADP-induced platelet aggregation measured as area between aggregation curve and baseline transmittance at 30 mg/kg, po for 4 days measured at 2 hrs post last dose by aggregometric analysis relative to control", "assay_type": "functional", "summary_of_the_method": "as §3"}, "[12]": {"system": "Cavia porcellus", "test": "Antiplatelet activity in guinea pig assessed as inhibition of 0.8 ug/ml ADP-induced platelet aggregation measured as area between aggregation curve and baseline transmittance at 100 mg/kg, po for 1 day by aggregometric analysis relative to control", "assay_type": "functional", "conditions": "24 h"}, "[13]": {"system": "Cavia porcellus", "test": "Antiplatelet activity in guinea pig assessed as inhibition of 0.4 ug/ml ADP-induced platelet aggregation measured as area between aggregation curve and baseline transmittance at 10 mg/kg, po for 4 days measured at 2 hrs post last dose by aggregometric analysis relative to control", "assay_type": "functional", "summary_of_the_method": "as §3"}, "[14]": {"test": "Antiplatelet activity in human platelet rich plasma assessed as inhibition of ADP-induced platelet aggregation at 30 ug/ml after 20 mins by aggregometric analysis relative to control", "assay_type": "functional", "summary_of_the_method": "as §2"}, "[15]": {"system": "Cavia porcellus", "test": "Antiplatelet activity in guinea pig assessed as inhibition of 0.8 ug/ml ADP-induced platelet aggregation measured as change in light transmittance at 100 mg/kg, po for 4 days measured at 2 hrs post last dose by aggregometric analysis relative to control", "assay_type": "functional", "summary_of_the_method": "as §1"}, "[16]": {"system": "Cavia porcellus", "test": "Antiplatelet activity in guinea pig assessed as inhibition of 0.8 ug/ml ADP-induced platelet aggregation measured as change in light transmittance at 30 mg/kg, po for 4 days measured at 2 hrs post last dose by aggregometric analysis relative to control", "assay_type": "functional", "summary_of_the_method": "as §1"}, "[17]": {"system": "Cavia porcellus", "test": "Antiplatelet activity in guinea pig assessed as inhibition of 0.45 ug/ml ADP-induced platelet aggregation measured as area between aggregation curve and baseline transmittance at 30 mg/kg, po for 4 days measured at 2 hrs post last dose by aggregometric analysis relative to control", "assay_type": "functional", "summary_of_the_method": "as §3"}, "[18]": {"system": "Cavia porcellus", "test": "Antiplatelet activity in guinea pig assessed as inhibition of 0.8 ug/ml ADP-induced platelet aggregation measured as area between aggregation curve and baseline transmittance at 30 mg/kg, po for 4 days measured at 2 hrs post last dose by aggregometric analysis relative to control", "assay_type": "functional", "summary_of_the_method": "as §3"}, "[19]": {"system": "Cavia porcellus", "test": "Antiplatelet activity in guinea pig assessed as 0.45 ug/ml ADP-induced platelet aggregation measured as change in light transmittance at 100 mg/kg, po for 1 day by aggregometric analysis", "conditions": "24 h"}, "[20]": {"test": "Antiplatelet activity in human platelet rich plasma assessed as platelet factor-3 release at 300 ug/ml after 20 mins relative to control"}, "[21]": {"test": "Antiplatelet activity in human platelet rich plasma assessed as inhibition of ADP-induced platelet aggregation at 100 ug/ml after 20 mins by aggregometric analysis relative to control", "assay_type": "functional", "summary_of_the_method": "as §2"}, "[22]": {"system": "Cavia porcellus", "test": "Antiplatelet activity in guinea pig assessed as inhibition of 0.4 ug/ml ADP-induced platelet aggregation measured as change in light transmittance at 10 mg/kg, po for 4 days measured at 2 hrs post last dose by aggregometric analysis relative to control", "assay_type": "functional", "summary_of_the_method": "as §1"}, "[23]": {"system": "Cavia porcellus", "test": "Antiplatelet activity in guinea pig assessed as inhibition of 0.8 ug/ml ADP-induced platelet aggregation measured as change in light transmittance at 100 mg/kg, po for 1 day by aggregometric analysis relative to control", "assay_type": "functional", "conditions": "24 h"}, "[24]": {"system": "Cavia porcellus", "test": "Antiplatelet activity in guinea pig assessed as inhibition of 0.8 ug/ml ADP-induced platelet aggregation measured as area between aggregation curve and baseline transmittance at 100 mg/kg, po for 4 days measured at 2 hrs post last dose by aggregometric analysis relative to control", "assay_type": "functional", "summary_of_the_method": "as §3"}, "[25]": {"system": "Cavia porcellus", "test": "Antiplatelet activity in guinea pig assessed as inhibition of 0.45 ug/ml ADP-induced platelet aggregation measured as change in light transmittance at 30 mg/kg, po for 4 days measured at 2 hrs post last dose by aggregometric analysis relative to control", "assay_type": "functional", "summary_of_the_method": "as §1"}}, "data": [{"smiles": "CCCC(C/N=C1/CCCCCN1)(c1ccccc1)c1ccccc1.Cl", "values": [{"measurement": "Activity", "setting": "[1]", "value": "Toxic"}, {"measurement": "ΔT % at 30 mg/kg", "setting": "[2]", "value": 21.2, "unit": "%"}, {"measurement": "ΔT % at 100 mg/kg", "setting": "[3]", "value": 34.3, "unit": "%"}, {"measurement": "ΔT % at 10 mg/kg", "setting": "[4]", "value": 35.2, "unit": "%"}, {"measurement": "inhibition at 10 µg/mL", "setting": "[5]", "value": 1, "unit": "%"}, {"measurement": "inhibition in vivo at 100 mg/kg", "setting": "[6]", "value": 70, "unit": "%"}, {"measurement": "inhibition in vivo at 30 mg/kg", "setting": "[7]", "value": 63, "unit": "%"}, {"measurement": "inhibition in vivo at 10 mg/kg", "setting": "[8]", "value": 26, "unit": "%"}, {"measurement": "inhibition in vivo at 100 mg/kg", "setting": "[9]", "value": 13, "unit": "%"}, {"measurement": "ΔT % at 30 mg/kg", "setting": "[10]", "value": 24.8, "unit": "%"}, {"measurement": "inhibition in vivo at 30 mg/kg", "setting": "[11]", "value": 55, "unit": "%"}, {"measurement": "inhibition in vivo at 100 mg/kg", "setting": "[12]", "value": 12, "unit": "%"}, {"measurement": "inhibition in vivo at 10 mg/kg", "setting": "[13]", "value": 21, "unit": "%"}, {"measurement": "inhibition at 30 µg/mL", "setting": "[14]", "value": 57, "unit": "%"}, {"measurement": "ΔT % at 100 mg/kg", "setting": "[15]", "value": 62.7, "unit": "%"}, {"measurement": "ΔT % at 30 mg/kg", "setting": "[16]", "value": 35.3, "unit": "%"}, {"measurement": "inhibition in vivo at 30 mg/kg", "setting": "[17]", "value": 18, "unit": "%"}, {"measurement": "inhibition in vivo at 30 mg/kg", "setting": "[18]", "value": 14, "unit": "%"}, {"measurement": "ΔT % at 100 mg/kg", "setting": "[19]", "value": 21.4, "unit": "%"}, {"measurement": "%max", "setting": "[20]", "value": 0.13, "unit": "%"}, {"measurement": "inhibition at 100 µg/mL", "setting": "[21]", "value": 100, "unit": "%"}, {"measurement": "ΔT % at 10 mg/kg", "setting": "[22]", "value": 14.6, "unit": "%"}, {"measurement": "ΔT % at 100 mg/kg", "setting": "[23]", "value": 36, "unit": "%"}, {"measurement": "inhibition in vivo at 100 mg/kg", "setting": "[24]", "value": 20, "unit": "%"}, {"measurement": "ΔT % at 30 mg/kg", "setting": "[25]", "value": 19.7, "unit": "%"}]}]}
